# ChEMBL document CHEMBL1125135, “Synthesis and central nervous system actions of thyrotropin-releasing hormone analogues containing a dihydroorotic acid moiety” (J Med Chem, 1990)
# Active and inactive are the calls of the source. The rule behind the calls is not given here.
# Key:
# [1] = system: Mus musculus; assay: (§1) Effect on reserpine-induced hypothermia (antagonist activity) in mice by intraperitoneal (ip) administration relative to TRH; format: functional
# In short: (§2)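 Mouse CNS assay run by the method of an earlier report. Potency ratio to TRH derived from dose-response data by parallel line assay.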
# [2] = system: Mus musculus; assay: (§3) Effect on pentobarbitol anesthesia (antagonist activity) in mice by intravenous (iv) administration relative to TRH; format: functional; in short: as §2
# [3] = system: Mus musculus; assay: Evaluated for the effect on spontaneous locomotor activity in mice by intraperitoneal (ip) administration relative to TRH
# [4] = system: Mus musculus; assay: as above; remark: listed apart in the source
# [5] = system: Mus musculus; assay: Toxicity and mortality indicates the number of dead animals / number of animals used at dose of 500 mg/kg by administering intravenously (iv) in 3 mice.; format: organism-based; design: dose 500 mg/kg, route intravenous; conditions: in vivo
# In short: (§4)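 Acute toxicity in male Std/ddY mice (26-28 g), three to 10 per group. Compound dissolved in physiological saline and given as a single iv dose of 500 mg/kg. Animals observed for 1 week at 23-24 °C. Mortality recorded as dead/used.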
# [6] = system: Mus musculus; assay: as §1; format: functional, organism-based
# In short: (§5)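 Mouse CNS tests followed methods from the authors' earlier paper. The potency ratio versus TRH comes from dose-response data for the test compound and TRH using the parallel line assay method.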
# [7] = system: Mus musculus; assay: as §3; format: functional, organism-based; in short: as §5
# [8] = system: Mus musculus; assay: Effect on reserpine-induced hypothermia (antagonist activity) in mice by intraperitoneal (ip) administration relative to TRH; Nonactive; format: functional; in short: as §2
# [9] = system: Mus musculus; assay: Toxicity and mortality indicates the number of dead animals / number of animals used at the compound dose of 500 mg/kg by administering intravenously (iv) in 3 mice; format: functional; in short: as §4
# [10] = system: Mus musculus; assay: Evaluated for the effect on spontaneous locomotor activity in mice by intraperitoneal (ip) administration relative to TRHV; Not active
# [11] = system: Mus musculus; assay: Effect on pentobarbitol anesthesia (antagonist activity) in mice by intravenous (iv) administration relative to TRHC; Not active; format: functional, organism-based; in short: as §5
# [12] = system: Rattus norvegicus; assay: The thyrotropin (TSH) releasing activity was measured as serum TSH at 0.5 ug/rat dose (i.v.); format: functional, organism-based
# In short: (§6)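 TSH release test in rats run as in the authors' earlier paper. Peptide given iv as μg/rat doses, 4–7 rats per group with a control group. Serum TSH reported in μg/100 mL as mean ± SE. Potency ratio versus TRH from parallel-line analysis of dose-response curves. Groups compared with control by two-tailed Student's t test.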
# [13] = system: Rattus norvegicus; assay: The thyrotropin (TSH) releasing activity was measured as serum TSH at 0.03125 ug/rat dose (i.v.); format: functional, organism-based; in short: as §6
# [14] = Evaluated for the potency ratio from the dose-response curve of TRH and compound by the parallel line assay method.; format: functional; in short: as §6
# [15] = system: Rattus norvegicus; assay: The thyrotropin (TSH) releasing activity was measured as serum TSH at 0.125 ug/rat dose (i.v.); format: functional, organism-based; in short: as §6
# [16] = system: Mus musculus; assay: Toxicity and mortality indicates the number of dead animals / number of animals used at the compound dose of 500 mg/kg by administering intravenously (iv) in mice.; format: organism-based; design: dose 500 mg/kg, route intravenous; conditions: in vivo; in short: as §4
Compound,Activity [2],Activity [4],Mortality [5],Activity [6],Activity [7],further results
C=CCN1C(=O)C[C@@H](C(=O)N[C@@H](Cc2c[nH]cn2)C(=O)N2CCC[C@H]2C(N)=O)NC1=O [listing 1 of 2 here],4.4,,,,,Activity [1]: 4.7; Activity [3]: 5.7
CN1C(=O)C[C@@H](C(=O)N[C@@H](Cc2c[nH]cn2)C(=O)N2CCC[C@H]2C(N)=O)N(C)C1=O [listing 1 of 2 here],1.2,,,,,Activity [1]: 0.5; Activity [3]: 0.4
NC(=O)[C@@H]1CCCN1C(=O)[C@H](Cc1c[nH]cn1)NC(=O)C1CC(=O)N(CCO)C(=O)N1 (mixture of isomers),,inactive,0,inactive,inactive,
CNC(=O)[C@H]1CCCN1C(=O)[C@@H](Cc1c[nH]cn1)NC(=O)[C@@H]1CC(=O)N(C)C(=O)N1,0.6,,0,,,Activity [3]: 0.4; Activity [8]: 0.9
NC(=O)[C@@H]1CCCN1C(=O)[C@H](Cc1c[nH]cn1)NC(=O)[C@@H]1CC(=O)N(CCF)C(=O)N1 [listing 1 of 2 here],,,1,,,
CCCCCN1C(=O)C[C@@H](C(=O)N[C@@H](Cc2c[nH]cn2)C(=O)N2CCC[C@H]2C(N)=O)NC1=O [listing 1 of 2 here],,,2,,,
CN1C(=O)N(Cc2ccccc2)C(=O)CC1C(=O)N[C@@H](Cc1c[nH]cn1)C(=O)N1CCC[C@H]1C(N)=O (mixture of isomers),,inactive,0,inactive,inactive,
NC(=O)[C@@H]1CCCN1C(=O)[C@H](Cc1c[nH]cn1)NC(=O)C1=NC(=O)NC(=O)C1,1.3,,0,,,Activity [1]: 5.5; Activity [3]: 3.1
CN1C(=O)C[C@@H](C(=O)N[C@@H](Cc2c[nH]cn2)C(=O)N2CCC[C@H]2C(N)=O)NC1=O,28.1,,,,,Activity [1]: 89.4; Activity [3]: 60.6; Mortality [9]: 0
CN1C(=O)C[C@@H](C(=O)N[C@@H](Cc2c[nH]cn2)C(=O)N2CCC[C@@H]2C(N)=O)NC1=O,,inactive,0,inactive,inactive,
COC(=O)[C@@H](Cc1c[nH]cn1)NC(=O)[C@@H]1CC(=O)N(C)C(=O)N1,,inactive,0,inactive,inactive,
NC(=O)[C@@H]1CCCN1C(=O)[C@H](Cc1c[nH]cn1)NC(=O)[C@@H]1CC(=O)N(Cc2ccccc2)C(=O)N1 [listing 1 of 2 here],,,3,,,
NC(=O)[C@@H]1CCCN1C(=O)[C@H](Cc1c[nH]cn1)NC(=O)C1CC(=O)N(CCOCc2ccccc2)C(=O)N1 (mixture of isomers),0.4,inactive,0,,,Activity [1]: 1.1
CCCCCN1C(=O)C[C@@H](C(=O)N[C@H](Cc2c[nH]cn2)C(=O)N2CCC[C@@H]2C(N)=O)NC1=O,,inactive,,inactive,,
CN1C(=O)NC(=O)C[C@H]1C(=O)N[C@H](Cc1c[nH]cn1)C(=O)N1CCC[C@@H]1C(N)=O,,inactive,,inactive,inactive,
Cn1c(=O)cc(C(=O)N[C@@H](Cc2c[nH]cn2)C(=O)N2CCC[C@@H]2C(N)=O)[nH]c1=O,0.4,inactive,0,inactive,,
NCCN1C(=O)CC(C(=O)N[C@@H](Cc2c[nH]cn2)C(=O)N2CCC[C@H]2C(N)=O)NC1=O (mixture of isomers),,inactive,0,inactive,inactive,
CCC[C@H](NC(=O)[C@@H]1CC(=O)N(C)C(=O)N1)C(=O)N1CCC[C@@H]1C(N)=O,,inactive,0,inactive,inactive,
NC(=O)[C@@H]1CCCN1C(=O)[C@H](Cc1c[nH]cn1)NC(=O)[C@@H]1CC(=O)N(CCF)C(=O)N1 [listing 2 of 2 here],1.2,,,,,Activity [1]: 4.1; Activity [3]: 0.9
CN1C(=O)C[C@@H](C(=O)N[C@H](Cc2c[nH]cn2)C(=O)N2CCC[C@@H]2C(=O)OCc2ccccc2)NC1=O.Cl,,,3,inactive,,Activity [10]: inactive; Activity [11]: inactive
NC(=O)[C@@H]1CCCN1C(=O)[C@H](Cc1c[nH]cn1)NC(=O)[C@@H]1CCC(=O)N1,,,,,,Serum TSH [12]: 351 µg 100ml-1; Serum TSH [13]: 59.1 µg 100ml-1; Ratio [14]: 1; Serum TSH [15]: 115 µg 100ml-1

Compound,Activity [2],Activity [4],Mortality [5],Activity [6],Activity [7],further results
CCCCCCCCCCCCCCCCCCN1C(=O)C[C@@H](C(=O)N[C@H](Cc2c[nH]cn2)C(=O)N2CCC[C@@H]2C(N)=O)NC1=O,,inactive,,inactive,inactive,
CCCCN1C(=O)C[C@@H](C(=O)N[C@@H](Cc2c[nH]cn2)C(=O)N2CCC[C@H]2C(N)=O)NC1=O [listing 1 of 2 here],,,1,,,
NC(=O)[C@@H]1CCCN1C(=O)[C@H](Cc1c[nH]cn1)NC(=O)[C@@H]1CC(=O)N(Cc2ccccc2)C(=O)N1 [listing 2 of 2 here],1.4,,,,,Activity [1]: 6.8; Activity [3]: 2.3
CC(C)N1C(=O)C[C@@H](C(=O)N[C@@H](Cc2c[nH]cn2)C(=O)N2CCC[C@H]2C(N)=O)NC1=O [listing 1 of 2 here],,,0,,,
CN(C)C(=O)[C@H]1CCCN1C(=O)[C@@H](Cc1c[nH]cn1)NC(=O)[C@@H]1CC(=O)N(C)C(=O)N1,,inactive,0,inactive,inactive,
CN1C(=O)C[C@@H](C(=O)N[C@H](Cc2c[nH]cn2)C(=O)O)NC1=O,,inactive,0,inactive,inactive,
CCCCCN1C(=O)C[C@@H](C(=O)N[C@@H](Cc2c[nH]cn2)C(=O)N2CCC[C@H]2C(N)=O)NC1=O [listing 2 of 2 here],0.4,,,,,
CCCN1C(=O)C[C@@H](C(=O)N[C@@H](Cc2c[nH]cn2)C(=O)N2CCC[C@H]2C(N)=O)NC1=O [listing 1 of 2 here],,,,,,Activity [3]: 0.7
CN1C(=O)NC(=O)C[C@H]1C(=O)N[C@@H](Cc1c[nH]cn1)C(=O)N1CCC[C@H]1C(N)=O,,,0,,,
CCCCN1C(=O)C[C@@H](C(=O)N[C@@H](Cc2c[nH]cn2)C(=O)N2CCC[C@H]2C(N)=O)NC1=O [listing 2 of 2 here],0.8,,,,,Activity [1]: 1.8; Activity [3]: 1.2
CC(=O)O.CCCCCCCCCCCCCCCCCCN1C(=O)C[C@@H](C(=O)N[C@@H](Cc2c[nH]cn2)C(=O)N2CCC[C@H]2C(N)=O)NC1=O,,,,,,Mortality [16]: 1
CCCCN1C(=O)CC(C(=O)N[C@@H](Cc2c[nH]cn2)C(=O)N2CCC[C@H]2C(N)=O)N(C)C1=O (stereo partly drawn),,inactive,0,inactive,inactive,
CCCN1C(=O)C[C@@H](C(=O)N[C@@H](Cc2c[nH]cn2)C(=O)N2CCC[C@H]2C(N)=O)NC1=O [listing 2 of 2 here],,,0,,,
CN1C(=O)C[C@@H](C(=O)N[C@H](Cc2c[nH]cn2)C(=O)N2CCC[C@@H]2C(=O)O)NC1=O,,inactive,0,inactive,inactive,
CN1C(=O)C[C@@H](C(=O)N[C@H](Cc2c[nH]cn2)C(=O)OCc2ccccc2)NC1=O,,inactive,0,inactive,inactive,
C=CCN1C(=O)C[C@@H](C(=O)N[C@@H](Cc2c[nH]cn2)C(=O)N2CCC[C@H]2C(N)=O)NC1=O [listing 2 of 2 here],,,1,,,
CC(C)N1C(=O)C[C@@H](C(=O)N[C@@H](Cc2c[nH]cn2)C(=O)N2CCC[C@H]2C(N)=O)NC1=O [listing 2 of 2 here],1.9,,,,,Activity [1]: 11.5; Activity [3]: 5
CN1C(=O)C[C@@H](C(=O)N[C@@H](Cc2c[nH]cn2)C(=O)N2CCC[C@H]2C(N)=O)N(C)C1=O [listing 2 of 2 here],,,0,,,
CN1C(=O)C[C@@H](C(=O)N[C@H](Cc2c[nH]cn2)C(=O)N2CCC[C@H]2C(N)=O)NC1=O,,inactive,0,inactive,inactive,
NC(=O)[C@@H]1CCCN1C(=O)[C@H](Cc1c[nH]cn1)NC(=O)[C@@H]1CC(=O)N(CC(=O)O)C(=O)N1,0.1,inactive,0,,,Activity [1]: 0.1
